# Results reported in ChEMBL document CHEMBL1159323, “Lignanamides and nonalkaloidal components of Hyoscyamus niger seeds” (J Nat Prod, 2002).
# Test system: LNCaP
# Experiment: Cytotoxicity against human LNCAP cells after 48 hrs by MTT assay
# Format: functional, cell-based
# Method in brief: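 LNCaP cells (ATCC CRL1740) grown in RPMI with 10% FBS, streptomycin and penicillin at 37 °C, 5% CO2. Seeded 2 × 10^5 cells/well and exposed to a range of compound concentrations for 48 h at 37 °C. MTT was then added for 4 h at 37 °C. Formazan was dissolved in DMSO and absorbance read at 540 nm. IC50 derived; run in triplicate.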
row,Structure (SMILES),IC50
1,COc1cc(/C=C/C(=O)OCCCCCCCCCCCCCCCCCCCCCCCCOC(=O)/C=C/c2ccc(O)c(OC)c2)ccc1O,> 100 µM
2,CCCCC/C=C\C/C=C\CCCCCCCC(=O)OC(CO)COC(=O)CCCCCCC/C=C/C/C=C/CCCCC (stereo unspecified),> 100 µM
3,CCCCC/C=C\C/C=C\CCCCCCCC(=O)OCC(O)COC(=O)CCCCCCCCCCCCCCCCCC (stereo unspecified),> 100 µM
4,CCCCC/C=C\C/C=C\CCCCCCCC(=O)OCC(O)CO (stereo unspecified),> 100 µM
5,CCCCC/C=C\C/C=C/CCCCCCCC(=O)OCC(O)COC(=O)CCCCCCC/C=C\CCCCCCCC (stereo unspecified),> 100 µM
6,COc1cc([C@@H]2c3cc(O)c(OC)cc3C=C(C(=O)NCCc3ccc(O)cc3)[C@H]2C(=O)NCCc2ccc(O)cc2)ccc1O [CANNABISIN D],81 µM
7,COc1cc(/C=C(C(=O)NCCc2ccc(O)cc2)\C(=C/c2ccc(O)c(OC)c2)C(=O)NCCc2ccc(O)cc2)ccc1O [CANNABISIN G],76 µM
8,CCCCCCCCCCCCCCCCCC(=O)OCC(O)CO (stereo unspecified) [GLYCERYL MONOSTEARATE],> 100 µM
9,COc1cc([C@@H]2Oc3c(OC)cc(/C=C/C(=O)NCCc4ccc(O)cc4)cc3[C@H]2C(=O)NCCc2ccc(O)cc2)ccc1O [GROSSAMIDE],33 µM
10,COc1cc(/C=C(C(=O)NCCc2ccc(O)cc2)/C(=C/c2ccc(O)c(OC)c2)C(=O)NCCc2ccc(O)cc2)ccc1O [HYOSCYAMIDE],> 100 µM
11,COc1cc(/C=C/C(=O)NCCc2ccc(O)cc2)ccc1O [N-TRANS-FERULOYL TYRAMINE],> 100 µM
